The record followed here is ChEMBL document CHEMBL1142561, “Prenylflavonoids and phloroglucinol derivatives from hops (Humulus lupulus)” (J Nat Prod, 2005).

Data set [1] has as its system RAW264.7. The data set can be described thus: Inhibition of LPS/IFN-gamma-induced NO production in mouse RAW264.7 cells after 16 hrs. Format: functional, cell-based. To be noted: RAW264.7, 16 h. The procedure, abridged: (§1)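 RAW 264.7 macrophages in RPMI 1640 with 10% FBS, 2 mM L-glutamine, penicillin/streptomycin, seeded at 5 × 10⁵ cells/mL. After 1 h, stimulated with LPS (100 ng/mL) plus IFN-γ (100 units/mL) and samples in DMSO (0.2% final) for 16 h at 37 °C. Supernatant nitrite measured by Griess assay at 570 nm against NaNO₂ standards. Inhibition rate taken relative to LPS/IFN-only wells.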

Data set [2] in a line: Cytotoxicity against mouse RAW264.7 cells assessed as cell viability at <10 uM after 16 hrs by MTT assay. In kind it is cell-based. To be noted: read-out: Activity. Put shortly:
(§2)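 RAW 264.7 cells grown in RPMI 1640 with 10% FBS, 2 mM L-glutamine, penicillin/streptomycin. Seeded at 5 × 10⁵ cells/mL in 96-well plates and co-treated with LPS (100 ng/mL), IFN-γ (100 units/mL) and samples in DMSO (0.2% final) for 16 h at 37 °C. MTT (200 μg/mL) added for a further 4 h. Formazan dissolved in DMSO, A540 read, compared with nontreated cells.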

The test system of data set [3] is RAW264.7. The data set is described as follows: Cytotoxicity against mouse RAW264.7 cells assessed as cell viability at 20 uM after 16 hrs by MTT assay. In kind it is cell-based. To be noted: raw264.7, 16 h. The procedure, abridged:
as §2
(In general: Tetrazolium assays rely on reduction of a dye to a coloured formazan, in cell work by metabolically active cells.)

The nature of data set [4]: Cytotoxicity against mouse RAW264.7 cells assessed as cell viability at 200 uM after 16 hrs by MTT assay. In kind it is cell-based. The following applies: read-out: Activity. Put shortly: as §2
For data set [5], the system named is RAW264.7. The data set can be described thus: Inhibition of LPS/IFN-gamma-induced NO production in mouse RAW264.7 cells at non cytotoxic concentration after 16 hrs. Format: functional. Put shortly: as §1
Data set [6] has as its system RAW264.7. The data set can be described thus: Cytotoxicity against mouse RAW264.7 cells after 16 hrs by MTT assay. In kind it is cell-based. To be noted: raw264.7, 16 h. The procedure, abridged: as §2
The nature of data set [7]: Cytotoxicity against mouse RAW264.7 cells assessed as cell viability at 2 uM after 16 hrs by MTT assay. Format: cell-based. The following applies: read-out: Activity. Put shortly:
as §2

For orientation: IC50 means the midpoint of a concentration-inhibition curve.

Regarding `COc1cc(O)c(CC(O)C(C)(C)OC)c(O)c1C(=O)/C=C/c1ccc(O)cc1` (racemic), in data set [1], half-maximal inhibition (IC50) was put at 6.5 µM. Moreover, the viability at 16 h in data set [2] is more than 95%.

Consider `COc1cc(O)c(CC=C(C)C)c(O)c1C(=O)CCc1ccc(O)cc1` [DIHYDROXANTHOHUMOL], for which, in data set [1], the 50% inhibitory concentration (IC50) was found to be 23 µM. Besides, the viability at 16 h in data set [2] is more than 95%. Besides, in data set [3], the Activity result is on record as “Non-toxic”.

In the case of `CC(C)=CCC1(CC=C(C)C)C(=O)C(O)=C(O)C1=O` [HULUPINIC ACID], the IC50 in data set [1] is more than 100 µM. Further, the viability at 16 h, 200 µM in data set [4] was more than 95%.

`CC(C)=CCC1=C2OC(C)(C)C=CC2(CC=C(C)C)C(=O)C(C(=O)CC(C)C)=C1O` (centres undefined) [LUPULONE A] showed an IC50 in data set [1] of 20 µM. The “inhibition (INH)” value in data set [5] is less than 40%. The Activity result in data set [6] was “Toxic”.

In data set [1], `CC(C)=CCC1=C2OC(C)(C)C=CC2(CC=C(C)C)C(=O)C(C(=O)C(C)C)=C1O` (centres undefined) [LUPULONE B] showed an IC50 of 14 µM. The “inhibition (INH)” value in data set [5] is recorded as less than 40%. Further, the Activity result in data set [6] was “Toxic”.

Take `CC(C)=CCC1(CC=C(C)C)C(=O)C2=C(OC(C(C)(C)O)C2)C(C(=O)CC(C)C)=C1O` (centres undefined) [LUPULONE C]: 63 µM corresponded to half-maximal inhibition in data set [1] (IC50). For the same compound, the “inhibition (INH)” value in data set [5] is reported as less than 40%. Further, the Activity result in data set [6] is recorded as “Toxic”.

In data set [1], `CC(C)=CCC1=C2OC(C(C)(C)O)CC2(CC=C(C)C)C(=O)C(C(=O)CC(C)C)=C1O` (centres undefined) [LUPULONE D] displayed an IC50 of 11 µM. Besides, the viability at 16 h, 2 µM in data set [7] was less than 95%. For the same compound, in data set [5], the “inhibition (INH)” value is less than 40%. The Activity entry in data set [6] was “Toxic”.

Compound `CC(C)=CCC1=C2OC(C(C)(C)O)CC2(CC=C(C)C)C(=O)C(C(=O)C(C)C)=C1O` (centres undefined) [LUPULONE E] had an IC50 in data set [1] of 15 µM. Also, in data set [7], the viability at 16 h, 2 µM is less than 95%. The “inhibition (INH)” value in data set [5] is less than 40%. The Activity entry in data set [6] is listed as “Toxic”.

In data set [1], `CC(C)C(=O)c1c(O)ccc2c1OC(C(C)(C)O)C2` (centres undefined) [LUPULONE F] had a concentration for half-maximal inhibition (IC50) of more than 100 µM.

In data set [1], `CC(C)=CCC1=C(O)C(C(=O)CC(C)C)=C(O)C(CC=C(C)C)(CC=C(C)C)C1=O` [LUPULONE] gave a half-maximal inhibitory concentration (IC50) of 17 µM. For the same compound, the “inhibition (INH)” value in data set [5] was less than 40%. In addition, the Activity entry in data set [6] is reported as “Toxic”.

Regarding `COc1cc2c(c(O)c1C(=O)/C=C/c1ccc(O)cc1)CC(O)C(C)(C)O2` (centres undefined) [XANTHOHUMOL B], the half-inhibitory concentration (IC50) in data set [1] was determined as 5.6 µM. For the same compound, the viability at 16 h in data set [2] is more than 95%.

With `C=C(C)C(O)Cc1c(O)cc(OC)c(C(=O)/C=C/c2ccc(O)cc2)c1O` (centres undefined) [XANTHOHUMOL D], in data set [1], the half-maximal inhibitory concentration (IC50) came out at 9.4 µM. The viability at 16 h in data set [2] was more than 95%.

Turning to `COc1cc(O)c(CC=C(C)C)c(O)c1C(=O)/C=C/c1ccc(O)cc1` [XANTHOHUMOL], the half-inhibitory concentration (IC50) in data set [1] stood at 8.3 µM. Further, the viability at 16 h in data set [2] was more than 95%.
